The text below walks through data of PubChem BioAssay.

Molecules are shown by their SMILES. Activity calls are given as the source filed them.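 The calls were made as follows, unless noted: active = fluorescence slope higher than the sample average by over 3 SD (cut at about -0.22 in these data, passing the limit was not always enough); inactive = the rest.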

A short description of assay [1]: inhibitors of TNFa-induced NFkB p65 translocation, primary screen, imaging, HUVEC, MLSMR starter and 10KST1 sets (AID 438;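 active = inhibition above 20% together with a positive visual image hit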;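 also: compound added about 3h40 before a 20 min TNFalpha stimulation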;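 as to inhibition: signal is the nuclear over cytoplasmic p65 intensity ratio per well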). The conditions noted are these: HUVEC TNFa-induced p65 nuclear translocation; cell count: measured here: nuclei count (cytotoxicity indicator), at 2.08 µM; inhibition: at 2 µM, stronger effect = higher value, 0% TNFa-plus-vehicle, 100% no-TNFa wells.
A short description of assay [2]: reduction of polyQ htt aggregates in cells – imaging, exon1htt(103Q)mCFP cells, high-content imaging, primary screen (AID 483;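 active = visual image review flags a hit and inhibition of aggregation exceeds 20%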;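 also: compound exposure lasted 3 days before fixation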;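 as to nuclei count: percent of the per-plate median nuclei count of sample wells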). The conditions noted are these: exon1htt(103Q)mCFP cell line, aggregate imaging, at 2 µM; inhibition of aggregation: stronger effect = higher value; nuclei count: measured here: cell count, toxicity.
A short description of assay [3]: endothelial E-selectin expression blockers – imaging, HUVEC, immunofluorescence, MLSMR starter and 10KST1 sets, primary screen (AID 487;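 active = visually confirmed hit in the image check and inhibition above 20%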;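 as to inhibition: signal is fraction of cell area covered by stained E-selectin grains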;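 as to nuclei count: 100% = median nuclei count of all wells on the same plate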). Particulars: HUVEC TNFalpha-induced E-selectin immunofluorescence imaging, at 2 µM; inhibition: stronger effect = higher value; nuclei count: measured here: cell number, toxicity.
In assay [4] the target is Voltage-gated potassium channel subunit beta-2 (Rattus norvegicus) (UniProt P62483). Kind of assay: inhibitors of rat Kvbeta2 reductase activity – biochemical, NADPH fluorescence, primary screen (AID 622).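 Also: slope of raw intensity against log time taken from 70 to 1610 s.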 The conditions noted are these: recombinant KvBeta, 4-cyanobenzaldehyde reduction, at 10 µM, stronger effect = higher value.
The target is the same in assay [5]. In words: enhancers of rat Kvbeta2 NADPH turnover – biochemical, NADPH fluorescence, primary screen (AID 623;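 active = NADPH fluorescence slope more negative than the mean of all samples by about 3 SD, 99.7% confidence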;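 also: fluorescence intensity change per second fitted from 20 to 320 s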). The conditions noted are these: Recombinant KvBeta, NADPH fluorescence decrease slope, 10 min; at 10 µM; stronger effect = lower value.
Assay [6] has as its target Muscarinic acetylcholine receptor M4 (Homo sapiens) (UniProt P08173). Kind of assay: M4-linked GIRK flux change, two-sided – cell-based, HEK293 M4/GIRK, thallium flux, BTC-AM, M4 allosteric agonist project, primary screen (AID 625;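 active = fluorescence slope after compound addition differing from the mean of all tested samples at 99.7% confidence, mostly higher but some lower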;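 also: thallium influx through GIRK channels coupled to M4 in HEK293 cells with BTC-AM dye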). The conditions noted are these: at 10 µM, actives lie on both sides. Put shortly: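 Material: M4/GIRK1/GIRK2 stable HEK293 cell line. Medium: pH 7.3 thallium assay buffer. Dosing: single compound concentration, 10 µM final. Schedule: 1 h dye loading, 2 min kinetic read. Measured by: kinetic fluorescence with BTC-AM dye. Read-out: post-addition slope, 15–24 s, of baseline-normalized fluorescence. Benchmarks: carbachol and DMSO controls.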

Assay [7] in a line: blockers of RIG-like receptor reporter activation – cell-based, Sendai virus stimulus, luciferase, 10K MLSCN set, TLR/RLR signaling modifier project, primary screen (AID 602276;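 active = inhibition at or above 50% at 10 µM; inactive = inhibition below 50%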;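 also: firefly luciferase from ISG56 promoter only with Renilla not read in this screen; 0% = Sendai virus plus DMSO and 100% = medium plus DMSO without virus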). Particulars: HEK293 RL24 IRF3 luciferase reporter, at 10 µM, stronger effect = higher value. For orientation: Reporter assays use an easily measured gene product as a stand-in for the process of interest.
Assay [8] is described as follows: TLR3 IRF3 reporter activation blockers – cell-based, poly I:C stimulus, luciferase, 10K MLSCN set, primary screen (AID 602277;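 active = inhibition of the reporter signal at or above 50%; inactive = inhibition below 50%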). Particulars: HEK293-TLR3 RL24 IRF3 luciferase reporter, at 10 µM, stronger effect = higher value.

Sequence of Muscarinic acetylcholine receptor M4 (Homo sapiens) (P08173 whole entry, looked up): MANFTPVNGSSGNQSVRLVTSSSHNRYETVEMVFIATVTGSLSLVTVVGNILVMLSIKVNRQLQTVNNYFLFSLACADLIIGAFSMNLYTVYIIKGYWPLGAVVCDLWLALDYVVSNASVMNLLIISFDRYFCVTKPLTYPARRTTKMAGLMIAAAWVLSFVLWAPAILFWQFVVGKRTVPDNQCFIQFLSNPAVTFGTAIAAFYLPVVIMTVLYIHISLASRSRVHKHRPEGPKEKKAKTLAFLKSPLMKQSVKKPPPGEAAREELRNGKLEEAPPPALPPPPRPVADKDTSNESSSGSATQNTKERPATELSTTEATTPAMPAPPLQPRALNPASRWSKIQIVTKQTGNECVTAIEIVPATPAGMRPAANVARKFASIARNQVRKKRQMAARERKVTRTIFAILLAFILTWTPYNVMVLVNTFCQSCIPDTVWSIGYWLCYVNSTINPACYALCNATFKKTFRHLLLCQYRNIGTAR
Sequence of Voltage-gated potassium channel subunit beta-2 (Rattus norvegicus) (P62483 whole entry, looked up): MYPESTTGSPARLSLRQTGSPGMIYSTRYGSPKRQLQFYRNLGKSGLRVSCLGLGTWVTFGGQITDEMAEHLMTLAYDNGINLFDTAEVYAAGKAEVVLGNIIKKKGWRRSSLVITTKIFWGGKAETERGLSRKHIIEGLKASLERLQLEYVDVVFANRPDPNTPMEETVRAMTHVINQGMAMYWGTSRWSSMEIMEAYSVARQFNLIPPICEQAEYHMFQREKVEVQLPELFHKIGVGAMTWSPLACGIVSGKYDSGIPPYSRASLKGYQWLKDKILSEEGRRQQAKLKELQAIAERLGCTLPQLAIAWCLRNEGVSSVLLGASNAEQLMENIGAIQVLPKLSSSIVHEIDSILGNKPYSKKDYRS

Turning to `CC(C(=O)NC1CCCCCC1)N(c1ccccc1)S(C)(=O)=O` (centres undefined), the cell count in assay [1] is 370. Moreover, the inhibition was 1.9% (inactive) in assay [1], -7.4% (inactive) in assay [3], 15.7% (inactive) in assay [7] and 3.26% (inactive) in assay [8]. In addition, the inhibition of aggregation in assay [2] is 4.5% (inactive). Besides, the nuclei count was found to be 108% in assay [2] and 97% in assay [3]. Also, the results for the fluorescence slope in assay [4] and in assay [6] were -0.548 (inactive) and 0.00352 (inactive), respectively. Also, the NADPH fluorescence slope in assay [5] was -0.000126 (inactive).
Consider `COc1c2ccoc2nc2c(OC)c(OCC(O)C(C)(C)O)ccc12` (centres undefined), for which the cell count in assay [1] worked out at 411. The inhibition in assay [1] is -1.6% (inactive); in assay [3] it was -62.9% (inactive); in assay [7] it was 15.7% (inactive); in assay [8] it was 7.86% (inactive). Besides, the inhibition of aggregation in assay [2] was -14.6% (inactive). In addition, the nuclei count was 101% in assay [2] and 138% in assay [3]. Also, the fluorescence slope in assay [4] is -0.11 (inactive); in assay [6] it was 0.00374 (inactive). Moreover, in assay [5], the NADPH fluorescence slope was -1.8e-05 (inactive).
Turning to `CC(Oc1ccccc1)C(=O)N1CCCc2ccccc21` (centres undefined), the cell count in assay [1] is 474. The inhibition in assay [1] is 9.1% (inactive); in assay [3] it was -43.6% (inactive); in assay [7], 2.1% (inactive); in assay [8], 29.5% (inactive). In assay [2], the inhibition of aggregation was -2.8% (inactive). In addition, the figures for the nuclei count in assay [2] and in assay [3] were 118% and 112%, respectively. Further, the results for the fluorescence slope in assay [4] and in assay [6] were -0.239 (inactive) and 0.00527 (inactive), respectively. For the same molecule, the NADPH fluorescence slope in assay [5] was 1.4e-05 (inactive).
With `CN(CC(=O)Nc1ccccc1Cl)C(=O)COC(=O)CNC(=O)c1ccc(Br)o1`, the cell count in assay [1] amounted to 436. Moreover, the inhibition in assay [1] was -13.1% (inactive); in assay [3], -13.8% (inactive); in assay [7] it was 15.4% (inactive); in assay [8], 30.4% (inactive). In assay [2], the inhibition of aggregation is -3.1% (inactive). Moreover, the nuclei count amounted to 115% in assay [2] and 107% in assay [3]. In addition, the fluorescence slope in assay [4] was -0.607 (inactive); in assay [6], 0.00546 (inactive). Also, the NADPH fluorescence slope in assay [5] is 2.6e-05 (inactive).
On to `O=C1CC(N2CCC(C(=O)N3CCCCC3)CC2)C(=O)N1` (centres undefined), for which the cell count in assay [1] turned out to be 349. Moreover, the inhibition was 4% (inactive) in assay [1], -37.4% (inactive) in assay [3], 19.9% (inactive) in assay [7] and 16.2% (inactive) in assay [8]. In addition, the inhibition of aggregation in assay [2] is 10.7% (inactive). Moreover, the nuclei count in assay [2] is 115%; in assay [3] it was 148%. In addition, the fluorescence slope is -0.554 (inactive) in assay [4] and 0.00558 (inactive) in assay [6]. The NADPH fluorescence slope in assay [5] was -3.8e-05 (inactive).
For the molecule `COc1ccccc1C(=O)N1CCCC(c2nc(-c3cc(OC)c(OC)c(OC)c3)no2)C1` (centres undefined), in assay [1], the cell count was 307. Moreover, the inhibition was 0.5% (inactive) in assay [1], 19.1% (inactive) in assay [3], 12.4% (inactive) in assay [7] and 16.1% (inactive) in assay [8]. In addition, the inhibition of aggregation in assay [2] was -0.4% (inactive). Also, the results for the nuclei count in assay [2] and in assay [3] were 120% and 100%, respectively. The results for the fluorescence slope in assay [4] and in assay [6] were -0.474 (inactive) and 0.0058 (inactive), respectively. Besides, the NADPH fluorescence slope in assay [5] is -3.6e-05 (inactive).
Regarding `Cc1cncn1CCc1nc2c3ccccc3nc(=S)n2[nH]1`, the cell count in assay [1] was found to be 537. Moreover, the inhibition in assay [1] is 0% (inactive); in assay [3], -141% (inactive); in assay [7], 17% (inactive); in assay [8], 28.8% (inactive). Besides, the inhibition of aggregation in assay [2] is 4.4% (inactive). The nuclei count in assay [2] worked out at 67.3%; in assay [3], 110%. Moreover, the fluorescence slope was -0.432 (inactive) in assay [4] and 0.00558 (inactive) in assay [6]. Besides, the NADPH fluorescence slope in assay [5] was 1.4e-06 (inactive).
Take `COC(=O)c1ccc2c(=O)n(Cc3ccco3)c(SCC(=O)Nc3ccc(C)c(Cl)c3)nc2c1`: in assay [1], the cell count turned out to be 445. In addition, the inhibition in assay [1] was 5% (inactive); in assay [3], 4.9% (inactive); in assay [7] it was 13.7% (inactive); in assay [8], 28.2% (inactive). Also, in assay [2], the inhibition of aggregation is 10.1% (inactive). Further, the nuclei count turned out to be 115% in assay [2] and 91% in assay [3]. Besides, the figures for the fluorescence slope in assay [4] and in assay [6] were -0.436 (inactive) and 0.00926 (inactive), respectively. Further, in assay [5], the NADPH fluorescence slope was -2.2e-05 (inactive).
For `FC(F)(F)c1cc(-c2ccco2)nc(-n2nnc3ccccc32)n1`, the cell count in assay [1] stood at 529. For the same molecule, the inhibition was -6.9% (inactive) in assay [1], -12% (inactive) in assay [3], 15.2% (inactive) in assay [7] and 22.4% (inactive) in assay [8]. Besides, in assay [2], the inhibition of aggregation was -8.6% (inactive). In addition, the figures for the nuclei count in assay [2] and in assay [3] were 109% and 101%, respectively. Besides, the results for the fluorescence slope in assay [4] and in assay [6] were -0.562 (inactive) and 0.00724 (inactive), respectively. For the same molecule, in assay [5], the NADPH fluorescence slope is 1.3e-05 (inactive).
Take `CCS(=O)(=O)N1CCC(C(=O)NCc2cccs2)CC1`: the cell count in assay [1] stood at 683. The inhibition was -5.9% (inactive) in assay [1], -111% (inactive) in assay [3], 5.97% (inactive) in assay [7] and 13.7% (inactive) in assay [8]. Further, in assay [2], the inhibition of aggregation is 12.4% (inactive). Moreover, the nuclei count in assay [2] is 77.5%; in assay [3] it was 102%. In addition, the fluorescence slope in assay [4] was -0.549 (inactive); in assay [6], 0.00636 (inactive). For the same molecule, the NADPH fluorescence slope in assay [5] is -2e-05 (inactive).
In the case of `COc1cccc(C2=NOC(C(=O)Nc3ccc(C(C)=O)cc3)C2)c1` (centres undefined), the cell count in assay [1] amounted to 808. Moreover, the inhibition in assay [1] is -16.3% (inactive); in assay [3], -49.8% (inactive); in assay [7] it was -34.2% (inactive); in assay [8], -61.5% (inactive). The inhibition of aggregation in assay [2] is -6.4% (inactive). Also, the nuclei count is 107% in assay [2] and 80% in assay [3]. Moreover, the fluorescence slope was -0.583 (inactive) in assay [4] and 0.00535 (inactive) in assay [6]. In addition, in assay [5], the NADPH fluorescence slope is 2.1e-05 (inactive).
Take `Cc1oc(-c2ccccc2)cc1C(N)=O`: in assay [1], the cell count was found to be 248. The inhibition in assay [1] was 0% (inactive); in assay [3] it was 18.6% (inactive); in assay [7], 15.1% (inactive); in assay [8] it was 3.48% (inactive). Moreover, in assay [2], the inhibition of aggregation was -1.4% (inactive). Moreover, the nuclei count was determined as 66.5% in assay [2] and 97.7% in assay [3]. For the same molecule, the fluorescence slope is -0.548 (inactive) in assay [4] and 0.0055 (inactive) in assay [6]. Also, in assay [5], the NADPH fluorescence slope was -1.8e-05 (inactive).
Take `Cc1ncoc1C(=O)Nc1cccc(Cl)c1C`: the cell count in assay [1] turned out to be 540. Further, the inhibition in assay [1] is -14.2% (inactive); in assay [3], -38.5% (inactive); in assay [7], -22.6% (inactive); in assay [8], -46.1% (inactive). In assay [2], the inhibition of aggregation is 52.7% (active). Further, the values for the nuclei count in assay [2] and in assay [3] were 56.4% and 116%, respectively. In addition, the fluorescence slope is -0.302 (inactive) in assay [4] and 0.00599 (inactive) in assay [6]. Further, the NADPH fluorescence slope in assay [5] was 8.7e-06 (inactive).
As to `COc1ccc(C2NC(c3ccc(OC)c(OC)c3OC)C(C)C(=O)C2C)c(OC)c1OC` (centres undefined), the cell count in assay [1] came out at 663. The inhibition in assay [1] is -16.3% (inactive); in assay [3], -142% (inactive); in assay [7] it was 14.8% (inactive); in assay [8], 25.4% (inactive). Moreover, the inhibition of aggregation in assay [2] is 2.6% (inactive). In addition, the nuclei count in assay [2] amounted to 141%; in assay [3] it was 104%. For the same molecule, the fluorescence slope in assay [4] is -0.474 (inactive); in assay [6] it was 0.00551 (inactive). Moreover, the NADPH fluorescence slope in assay [5] was -2.1e-05 (inactive).

One may read the inhibition as the change of the read-out against control, counted positive when it falls.
